# High-throughput results deposited in PubChem by several laboratories.
# UCH37 inh – blocks the human deubiquitinase UCH37; Q9Y5K5; purified proteasome/UCH37, Ub-AMC cleavage fluorescence; inhibition, % (test concentration not listed); 330,000 compounds, 0.33% hits;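 active means mean inhibition over replicate wells above about 20%, limit read from the data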;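 further: 0% = compound-free wells with enzyme and 100% = wells lacking proteasome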
#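 Schedule: 30 min plus 25 min, room temperature / Material: human UCH37 within purified proteasomes / Technique: AMC fluorescence intensity at 355/460 nm / Buffer or medium: pH 7.4 Tris-HCl (50 mM) with ovalbumin, ATP-MgCl2, DTT / Controls: wells without proteasome as full block, compound-free enzyme plus substrate as uninhibited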
# SENP7 inh – SENP7 protease inhibition | Q9BQF6 | recombinant SENP7, Z-RLRGG-aminoluciferin luminescence, 40 min | inhibition, % at 5 µM | 330,000 compounds, 1.5% hits;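 active means inhibition above about 50% at the single test dose, limit read from the data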;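 further: plate controls were DMSO with enzyme for no effect and no enzyme buffer wells for full effect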
# SENP8 block-1 – blocks human SENP8 cleavage of Nedd8 substrate | Q96LD8 | recombinant SENP8, Nedd8 substrate fluorescence | inhibition, % at 20 µM | 360,000 compounds, 0.64% hits | AID 602440; in the data active means inhibition mostly above about 40%, no sharp cut-off; inactive means mostly below about 27%
# SENP6 inh – inhibitors of human SENP6 protease | 330,000 compounds, 1.8% hits | AID 2599 | Q9GZR1 | Recombinant SENP6 catalytic domain, aminoluciferin luminescence | inhibition, % at 10 µM;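 active means inhibition above about 50% at the single tested dose, limit read from the data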;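 further: plate controls were DMSO wells with enzyme for no effect and DMSO wells lacking enzyme for full effect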
# Target sequence (Q9GZR1 628-1112 limits assumed): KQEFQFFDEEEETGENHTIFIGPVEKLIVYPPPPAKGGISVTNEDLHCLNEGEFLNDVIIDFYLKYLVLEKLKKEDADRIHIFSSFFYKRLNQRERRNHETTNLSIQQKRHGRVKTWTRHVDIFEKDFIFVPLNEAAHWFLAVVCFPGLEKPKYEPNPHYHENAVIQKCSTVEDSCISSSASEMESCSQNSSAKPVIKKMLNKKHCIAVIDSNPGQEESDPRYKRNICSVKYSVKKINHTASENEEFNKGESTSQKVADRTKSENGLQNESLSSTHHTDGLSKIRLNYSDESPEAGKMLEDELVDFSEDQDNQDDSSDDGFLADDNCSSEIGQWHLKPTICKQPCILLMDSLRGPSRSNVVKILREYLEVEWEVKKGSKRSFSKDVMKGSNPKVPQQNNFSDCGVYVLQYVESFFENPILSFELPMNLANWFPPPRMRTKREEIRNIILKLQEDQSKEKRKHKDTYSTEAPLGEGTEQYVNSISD
# SENP1 FRET inh – blocks the human SENP1 SUMO protease catalytic domain; AID 624204; 360,000 compounds, 0.21% hits; recombinant SENP1 catalytic domain, CyPet-SUMO1-YPet FRET cleavage; inhibition, % at 10 µM; Q9P0U3;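 active means inhibition at least 30% at 10 µM, raw YFP signal under a set limit, fluorescence ratio 0.5 to 1.5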;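 further: 0% = enzyme with DMSO and 100% = no enzyme wells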
#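 system = hSENP1 catalytic domain, recombinant | reagent = SFCypet-SUMO1-SFYpet substrate at 25 nM | doses = one dose per compound, 10 µM, 0.5% DMSO | incubation = enzyme reaction for 50 min at room temperature, dark | measured by = FRET, CFP and YFP emission | controls = no-enzyme low, enzyme-DMSO high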
# SENP8 block-2 – blocks the human protease SENP8; Q96LD8; purified SENP8, Z-RLRGG-aminoluciferin cleavage, luminescence; inhibition, % at 10 µM; 330,000 compounds, 1.2% hits; AID 2540; in the data active means inhibition above about 50%
# SENP8 conf-1 – human SENP8 inhibition, confirmed; shares compounds with SENP7 inh; Recombinant SENP8, Z-RLRGG-aminoluciferin luminescence, 60 min; inhibition, % at 12.5 µM; 6,200 compounds, 40% hits; AID 488912;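 active means mean inhibition across replicates above about 50%, limit read from the data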
# SENP6 confirm – confirmation of human SENP6 protease inhibitors; shares compounds with SENP7 inh; recombinant SENP6, Z-RLRGG-aminoluciferin luminescence; inhibition, % at 12.5 µM; 6,200 compounds, 58% hits; AID 488915
# SENP7 confirm – confirmation of human SENP7 protease inhibitors | shares compounds with SENP7 inh | inhibition, % at 12.5 µM | 6,200 compounds, 69% hits | AID 488917 | recombinant SENP7, Z-RLRGG-aminoluciferin luminescence, 40 min
# Casp3 SENP sel – caspase-3 inhibition (SENP selectivity assay); shares compounds with SENP7 inh; purified caspase-3, Z-DEVD-aminoluciferin luminescence, 60 min; inhibition, % at 12.5 µM; 6,200 compounds, 60% hits;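 active means mean inhibition above about 50%, limit read from the data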;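 further: plate controls were enzyme with DMSO for no effect and wells without caspase-3 for full effect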
# Target sequence (P42574 28-227 limits assumed): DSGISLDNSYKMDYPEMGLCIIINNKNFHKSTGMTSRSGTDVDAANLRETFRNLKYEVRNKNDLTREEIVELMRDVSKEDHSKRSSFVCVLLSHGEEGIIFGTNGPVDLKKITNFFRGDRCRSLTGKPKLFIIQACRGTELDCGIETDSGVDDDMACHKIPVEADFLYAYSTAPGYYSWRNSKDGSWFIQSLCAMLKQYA
# SENP luc ctr – counter-screen for SENP inhibitors: luminescence interference; Pre-incubated SENP8/Z-RLRGG-aminoluciferin, luciferase luminescence interference; 6,200 compounds, 39% hits; shares compounds with SENP7 inh; inhibition, % at 12.5 µM; AID 488919;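 active means mean inhibition above about 50% when retested at one dose, limit read from the data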;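 further: plate controls were DMSO wells with completed reaction for no effect and substrate without enzyme for full effect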
# UCH37 confirm – UCH37 Ub-AMC cleavage inhibition, confirmed; shares compounds with UCH37 inh; inhibition, % at 20 µM; 480 compounds, 27% hits; Proteasome-bound UCH37, Ub-AMC cleavage fluorescence;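 active means average inhibition over replicates above about 50%, so the earlier screening hit is confirmed, limit read from the data; inactive means the rest, counted as false positives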;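 further: based on cleavage rate fitted by regression over a 30 min kinetic read; 0% = proteasome plus Ub-AMC and 100% = Ub-AMC without proteasome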
# SENP8 conf-2 – SENP8 (human) inhibition, single concentration confirmation; shares compounds with SENP8 block-1; 1,400 compounds, 15% hits; purified SENP8, Nedd8-AMC/pro-Nedd8 cleavage fluorescence, 30 min; inhibition, % at 25 µM; in the data active means inhibition mostly above about 39%, no sharp cut-off; inactive means mostly below about 34%
# An asterisk follows results filed as active; i = inactive; x = not tested or not shown. A selection: hits, their analogues and other compounds. The true share with any hit is near 2.6%.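 How the source made its calls, unless noted: active means mean inhibition above about 50% in the one-dose retest (limit read from the data); inactive means the rest.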
SMILES,UCH37 inh,SENP7 inh,SENP8 block-1,SENP6 inh,SENP1 FRET inh,SENP8 block-2,UCH37 confirm,others
CC(=NN=C(N)N)c1ccccc1,5,x,x,x,x,x,x,
Cn1c(=O)[nH]c2nncnc2c1=O,30*,18,78*,11,8,6,40,SENP8 conf-2=90*
COc1ccc(N2C(=O)/C(=C/c3ccc(N(C)C)o3)C(=O)NC2=S)cc1,25*,-1,38,-16,69*,1,25,
O=C(NN=CC1C(=O)NC(=S)N(c2ccccc2)C1=O)c1ccc(O)cc1 (stereo not drawn),1,x,x,x,x,x,x,
O=[N+]([O-])c1ccc(N2CCCC2)c2ccncc12,14,47,53*,60*,-7,18,x,SENP8 conf-1=7;SENP6 confirm=10;SENP7 confirm=14;Casp3 SENP sel=9;SENP luc ctr=6;SENP8 conf-2=20
Cc1c(N=Nc2c(O)[nH]c(=S)[nH]c2=O)c(=O)n(-c2ccccc2)n1C,30*,10,22,3,3,-5,10,
CCCC(=NO)c1c[nH]c2ccccc12,-5,x,x,x,x,x,x,
CCN(CC)c1ccc(/C=C2\C(=O)NC(=S)N(c3ccc(OC)cc3OC)C2=O)o1,27*,3,14,0,78*,1,32,
CCCCCn1c(N)c(C(=O)NCc2cccs2)c2nc3ccccc3nc21,-350,40,x,80*,x,84*,x,SENP8 conf-1=12;SENP6 confirm=14;SENP7 confirm=8;Casp3 SENP sel=-2;SENP luc ctr=-4
COc1ccc(-n2c(/C=C/c3ccc(O)cc3)nc3ccccc3c2=O)cc1,-9,-16,-211,-3,-20,-9,x,
COC(=O)c1nc(-c2ccc3c(n2)C(=O)C(N)=C(OC)C3=O)c(N)c(-c2ccc(OC)c(OC)c2O)c1C,69*,13,49*,76*,10,81*,37,SENP8 conf-1=-8;SENP6 confirm=-3;SENP7 confirm=10;Casp3 SENP sel=-2;SENP luc ctr=-4
COc1ccc(N(CC(=O)NCc2ccc3c(c2)OCO3)S(C)(=O)=O)cc1OC,1,94*,5,-12,0,-6,x,SENP8 conf-1=2;SENP6 confirm=0;SENP7 confirm=-2;Casp3 SENP sel=-2;SENP luc ctr=-2
COc1cc(C(c2c(C)[nH]n(-c3ccccc3)c2=O)c2c(C)[nH]n(-c3ccccc3)c2=O)cc(OC)c1OC,53*,64*,80*,59*,3,31,94*,SENP8 conf-1=21;SENP6 confirm=48;SENP7 confirm=18;Casp3 SENP sel=-2;SENP luc ctr=-3
CC1CN(c2ccc([N+](=O)[O-])cc2Cl)CCN1 (stereo not drawn),8,2,32*,10,3,-6,x,SENP8 conf-2=14
CCN(CC)c1ccc(/C=C2\C(=O)NC(=S)N(C)C2=O)o1,26*,10,30,42,86*,19,29,
CC(=O)C1C2c3ccccc3OC1(C)N=c1sc(=Cc3cnn(C)c3)c(=O)n12 (stereo not drawn),2,x,x,x,x,x,x,
COc1cc(C=NNC(=O)Cn2c([N+](=O)[O-])cnc2C)ccc1OC(=O)N(C)C,3,x,x,x,x,x,x,
COc1cc2c(cc1OC)-c1c(OC)c(OC)cc3c1C(C2)N(C)CC3 (stereo not drawn),28*,55*,-136,82*,24,58*,38,SENP8 conf-1=-2;SENP6 confirm=73*;SENP7 confirm=30;Casp3 SENP sel=24;SENP luc ctr=-3
CC(=O)c1ccc(N2CCN(C(=O)CN3C(=O)NC4(CCCCC4)C3=O)CC2)c(F)c1,8,8,-29,-12,1,-9,x,
CCn1nc(/C=C/c2ccccc2)nc2c(=O)n(C)c(=O)nc1-2,96*,96*,73*,89*,20,96*,100*,
COC(=O)C(O)(c1c(C)[nH]n(-c2ccccc2)c1=O)C(F)(F)F (stereo not drawn),85*,24,63*,27,4,6,60*,SENP8 conf-2=87*
O=[N+]([O-])c1ccc(NC2CCN(Cc3ccccc3)CC2)c2ccncc12,8,39,40*,66*,-87,29,x,SENP8 conf-1=3;SENP6 confirm=2;SENP7 confirm=12;Casp3 SENP sel=10;SENP luc ctr=3;SENP8 conf-2=18
C=CCc1ccc(OC)cc1,-1,2,50*,-3,2,-10,x,SENP8 conf-2=-5
O=C1NC(=O)C(=Cc2ccc(N3CCOCC3)o2)C(=O)N1,27*,-4,24,2,2,-3,36,
COc1ccc(CNCCc2ccc3c(c2)OCO3)cc1Br,x,-11,12,-27,2,-22,x,
SMILES,UCH37 inh,SENP7 inh,SENP8 block-1,SENP6 inh,SENP1 FRET inh,SENP8 block-2,UCH37 confirm,others
CCOC(=O)c1c(N=CC2C(=O)NC(=O)NC2=O)sc2c1CCC2,1,x,x,x,x,x,x,
CC(C)c1ccc(N=Nc2c(O)[nH]c(=O)[nH]c2=O)cc1,4,1,24,-8,-24,-9,x,
O=Cc1c(C(=O)O)n(Cc2ccccc2Cl)c2ccccc12,-1,-5,5,-17,1,-2,x,
O=c1[nH]c(=O)n(CCC2=CCCCC2)c(O)c1C=NCc1cccnc1,44*,-20,17,-18,0,-17,42,
CCOC(=O)c1cc(C)sc1N=CC1C(=O)NC(=S)NC1=O,3,x,x,x,x,x,x,
Oc1cccc(C=NNP(=S)(c2ccccc2)c2ccccc2)c1,1,x,x,x,x,x,x,
COC(=O)C1=C(c2ccc(OC(F)(F)F)cc2)C[C@@H]2CC[C@H]1N2C(=O)NCCOc1ccc(OC)cc1,49*,3,12,-1,-1,1,4,
C/C=C(\C)C(=O)N[C@@H](c1ccccc1)[C@@H](O)C(=O)O[C@H]1C[C@@]2(O)[C@@H](OC(=O)c3ccccc3)C3[C@](C)(C(=O)[C@H](O)C(=C1C)C2(C)C)[C@@H](O)C[C@H]1OC[C@@]31OC(C)=O (stereo partly drawn),1,-2,24,7,3,-2,x,
N#Cc1c(N=CC2C(=O)NC(=S)NC2=O)sc2c1CCCC2,12,x,x,x,x,x,x,
Oc1ccc(C=NNP(=S)(c2ccccc2)c2ccccc2)cc1,4,x,x,x,x,x,x,
